Laboratory results from ChEMBL document CHEMBL3813689, “Discovery of Potent Benzofuran-Derived Diapophytoene Desaturase (CrtN) Inhibitors with Enhanced Oral Bioavailability for the Treatment of Methicillin-Resistant Staphylococcus aureus (MRSA) Infections” (J Med Chem, 2016).

What was measured:
[1] = test system: Staphylococcus aureus; experiment: Sensitization of methicillin-resistant Staphylococcus aureus USA300 LAC to H2O2 assessed as bacterial survival at 1 uM measured after 24 hrs (reference value: 14.2%); format: functional
[2] = Volume of distribution at steady state in Sprague-Dawley rat at 5 mg/kg, iv administered as single dose; format: ADME, organism-based; details: in vivo, read-out: Vdss
Method in brief: (§1)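 Male SD rats, 3 per group, single iv 5 mg/kg or oral 10 mg/kg. Blood sampled 0.083 (iv only), 0.25, 0.5, 1, 2, 4, 6, 8, 24 h postdose; plasma separated at 4 °C, stored −80 °C, analysed within 1 week. Parameters from plasma concentration-time data; F from dose-normalized AUC, oral vs iv.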

[3] = test system: Staphylococcus aureus; experiment: Inhibition of staphyloxanthin pigment formation in Staphylococcus aureus Newman after 48 hrs by spectrophotometric method; format: functional, organism-based
Method in brief: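 Compounds as 20 mM DMSO stocks, serial 2-fold dilutions in DMSO; 40 µL added to 4 mL TSB culture, 37 °C for 48 h, in triplicate. Cells washed twice with PBS, pigment extracted with methanol, OD450 measured; IC50 from dose-response curve fit of OD data.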

[4] = test system: Trichophyton mentagrophytes; experiment: Antifungal activity against Trichophyton mentagrophytes measured after 7 days by serial dilution method; format: functional
Method in brief: (§2)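 Broth serial dilution MIC per NCCLS in RPMI 1640 buffered with 0.165 M MOPS; compounds in DMSO diluted in medium. Dermatophytes incubated at 28 °C, read at 7 days. MIC taken as lowest concentration giving ≥80% growth inhibition versus control (turbidity).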

[5] = test system: Staphylococcus aureus; experiment: Sensitization of methicillin-resistant Staphylococcus aureus USA400 MW2 to immune clearance in human whole blood assessed as reduction in bacterial survival at 1 uM measured after 24 hrs relative to control; format: functional
Method in brief: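 Overnight cultures spun down and resuspended in sterile PBS at 1 × 10^7 CFU/mL. 40 µL mixed with 360 µL fresh whole blood from a healthy human volunteer, giving 1 × 10^6 CFU/mL. Incubated 6 h at 37 °C. Surviving CFU counted by plating dilutions on TSA.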

[6] = test system: Staphylococcus aureus; experiment: Antibacterial activity against Staphylococcus aureus Mu50 infected Balb/c mouse assessed as reduction of bacterial survival in kidney at 1.3 mg, ip bid administered for 4.5 days followed by bacterial infection measured after 5 days; format: functional
[7] = test system: Trichophyton rubrum; experiment: Antifungal activity against Trichophyton rubrum measured after 7 days by serial dilution method; format: functional; method in brief: as §2
[8] = test system: Staphylococcus aureus; experiment: Antibacterial activity against Staphylococcus aureus Mu50 infected Balb/c mouse assessed as reduction of bacterial survival in liver at 1.3 mg, ip bid administered for 4.5 days followed by bacterial infection measured after 5 days; format: functional
[9] = test system: Staphylococcus aureus; experiment: Sensitization of Staphylococcus aureus Newman to H2O2 assessed as bacterial survival at 1 uM measured after 24 hrs (reference value: 36.2%); format: functional
[10] = test system: Staphylococcus aureus; experiment: Inhibition of staphyloxanthin pigment formation in methicillin-resistant Staphylococcus aureus Mu50 after 48 hrs by spectrophotometric method; format: functional, organism-based; details: Mu50, 48 h
Method in brief: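 MRSA grown in 4 mL TSB with 40 µL compound (2-fold serial dilutions from 20 mM DMSO stock) at 37 °C for 48 h, triplicate. Cells washed twice in PBS, pigment extracted with methanol, OD450 measured; IC50 from dose-response fit.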

[11] = test system: Staphylococcus aureus; experiment: Sensitization of Staphylococcus aureus Newman to H2O2 assessed as reduction in bacterial survival at 1 uM measured after 24 hrs relative to control; format: functional
Method in brief: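 Strains grown 24 h in TSB with or without inhibitor, washed twice in PBS, then diluted to 4 × 10^6 CFU per 250 µL reaction. H2O2 added to a final 1.5%. Tubes sealed and held 30 min at 37 °C. Reaction stopped with 1000 U/mL catalase. Survivors counted as CFU by serial dilution on TSA plates and compared with untreated (mock) bacteria.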

[12] = test system: Staphylococcus aureus; experiment: Sensitization of Staphylococcus aureus Newman to immune clearance in human whole blood assessed as bacterial survival at 1 uM measured after 24 hrs (reference value: 26.7%); format: functional
[13] = test system: Staphylococcus aureus; experiment: Sensitization of Staphylococcus aureus Newman to immune clearance in human whole blood assessed as reduction in bacterial survival at 1 uM […] relative to control; format: functional
[14] = test system: Staphylococcus aureus; experiment: Antibacterial activity against Staphylococcus aureus Newman infected Balb/c mouse assessed as reduction of bacterial survival in kidney at 5.2 mg, ip bid administered for 4.5 days followed by bacterial infection measured after 5 days; format: functional
Method in brief: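 Female BALB/c mice, 6–8 weeks, dosed ip with compound in sterile water once and every 12 h for 108 h; water vehicle controls. Challenged 12 h after first dose with 1 × 10^7 CFU Newman by retro-orbital injection. Kidneys and hearts homogenised in PBS/0.1% Triton X-100 and plated on TSA for CFU. n = 13 mice; two-tailed Mann-Whitney.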

[15] = test system: Staphylococcus aureus; experiment: Sensitization of methicillin-resistant Staphylococcus aureus USA400 MW2 to immune clearance in human whole blood assessed as bacterial survival at 1 uM measured after 24 hrs (reference value: 10.2%); format: functional
[16] = target: T1, 4,4'-diapophytoene desaturase (4,4'-diaponeurosporene-forming) (Staphylococcus aureus (strain Newman), UniProt O07855); experiment: Inhibition of Staphylococcus aureus Newman 6His-tagged CrtN expressed in Escherichia coli BL21(DE3) using diapophytoene as substrate assessed as pigment formation after overnight incubation by spectrophotometric method; design: species or system Staphylococcus aureus subsp. aureus str. Newman
T1 sequence (O07855 whole entry): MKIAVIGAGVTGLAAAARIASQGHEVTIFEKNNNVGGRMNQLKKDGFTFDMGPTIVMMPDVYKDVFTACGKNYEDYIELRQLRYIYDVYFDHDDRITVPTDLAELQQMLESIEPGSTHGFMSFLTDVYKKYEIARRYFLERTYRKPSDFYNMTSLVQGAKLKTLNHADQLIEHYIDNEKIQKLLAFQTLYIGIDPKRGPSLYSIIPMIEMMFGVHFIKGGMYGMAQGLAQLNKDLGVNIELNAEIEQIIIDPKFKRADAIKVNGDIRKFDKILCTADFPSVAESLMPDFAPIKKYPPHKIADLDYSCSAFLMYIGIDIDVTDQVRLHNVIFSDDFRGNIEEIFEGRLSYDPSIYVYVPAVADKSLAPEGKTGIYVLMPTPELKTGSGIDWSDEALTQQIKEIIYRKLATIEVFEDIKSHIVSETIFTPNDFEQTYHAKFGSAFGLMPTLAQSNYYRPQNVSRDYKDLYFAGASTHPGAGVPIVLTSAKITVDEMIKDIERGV
Method in brief: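 Lysate of E. coli BL21(DE3) expressing 6His-CrtN (IPTG 0.5 mM, 16 °C overnight), ~1.41 mg CrtN per reaction, with diapophytoene–phosphatidylcholine emulsion in 0.02 M HEPES pH 7.5 plus FAD. Anaerobic via glucose oxidase 20 U/mL, catalase 20000 U/mL, glucose 2 mM (final). Started with lysate, overnight at 37 °C; triplicate.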

[17] = Oral bioavailability in Sprague-Dawley rat at 10 mg/kg administered as single dose; format: ADME, organism-based; details: in vivo; method in brief: as §1
[18] = test system: Trichophyton verrucosum; experiment: Antifungal activity against Trichophyton verrucosum measured after 7 days by serial dilution method; format: functional; method in brief: as §2
[19] = test system: Staphylococcus aureus; experiment: Antibacterial activity against Staphylococcus aureus Mu50 infected Balb/c mouse assessed as reduction of bacterial survival in kidney at 5.2 mg, ip bid administered for 4.5 days followed by bacterial infection measured after 5 days; format: functional
[20] = test system: Nannizzia gypsea; experiment: Antifungal activity against Microsporum gypseum measured after 7 days by serial dilution method; format: functional; method in brief: as §2

Q: Which survival at 1 µM [1] does the source give for `CN(C/C=C/c1ccc(C(F)(F)F)cc1)Cc1cccc2ccoc12.Cl` here?
A: The survival at 1 µM was 0.7%.

Q: What about the Vd [2] of the same compound?
A: Its Vd is 10.7 L/kg.

Q: And the IC50 [3]?
A: The IC50 was 3.93 nM.

Q: And the “MIC=<80” value [4]?
A: The value was over 64 mg/L.

Q: And the “fold change (FC)” value [5]?
A: The value was 8.

Q: And the Activity [6]?
A: Its Activity is 0.68 deltalog10CFU.

Q: And the MIC80 [7]?
A: Its MIC80 is 16 mg/L.

Q: And the Activity [8]?
A: The Activity was 2.94 deltalog10CFU.

Q: What about the survival at 1 µM [9] of the same compound?
A: Its survival at 1 µM is 1.2%.

Q: And the IC50 [10]?
A: The IC50 was 0.38 nM.

Q: What about the “fold change (FC)” value [11] of the same compound?
A: The value was 30.

Q: And the survival at 1 µM [12]?
A: Its survival at 1 µM is 0.8%.

Q: And the “fold change (FC)” value [13]?
A: Its value is 33.

Q: And the Activity [14]?
A: Its Activity is 0.85 deltalog10CFU.

Q: And the survival at 1 µM [15]?
A: The survival at 1 µM was 1.3%.

Q: And the IC50 [16]?
A: The IC50 was 339 nM.

Q: What about the bioavailability [17] of the same compound?
A: Its bioavailability is 42.2%.

Q: And the “MIC80 (lowest concentration giving ≥80% growth inhibition)” value [18]?
A: The value was over 64 mg/L.

Q: And the Activity [19]?
A: Its Activity is 1.11 deltalog10CFU.

Q: And the “MIC80 (lowest concentration giving ≥80% growth inhibition)” value [20]?
A: The value was 32 mg/L.
